Reference: ChEMBL document CHEMBL3861952, “Donepezil-like multifunctional agents: Design, synthesis, molecular modeling and biological evaluation” (Eur J Med Chem, 2016)
Active and inactive are the calls of the source. The calls are words filed in the database; no cut-off is given here.

Columns and labels:
[1] = Antioxidant activity of the compound assessed as AAPH radical scavenging activity measured as trolox equivalent at 0.1 to 1 uM preincubated for 15 mins with fluorescein followed by addition of AAPH measured every min for 1 hr by oxygen radical absorbance capacity assay; assay type: functional
Summary of the method: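 ORAC: compound diluted in 75 mM PBS pH 7.4 (0.1–1 μM) and pre-incubated 15 min at 37 °C with 70 nM fluorescein. 12 mM AAPH then added and fluorescence (ex 485/em 520) read every minute for 1 h. Net area under the decay curve converted against a trolox standard curve; melatonin as reference.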

Homo sapiens [2] = species: Homo sapiens; assay: Selectivity index, ratio of IC50 for human recombinant MAOB to IC50 for human recombinant MAOA
Summary of the method: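 Separate 30 min pre-incubations at 37 °C of serial inhibitor dilutions with recombinant human MAO-A (360 mU/mL) or MAO-B (67.5 mU/mL). Then 1 mM p-tyramine with HRP/Amplex UltraRed added, pH 7.4, and fluorescence followed ≥1 h. Index taken as IC50(MAO-B)/IC50(MAO-A); ≥3 experiments in triplicate.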

Homo sapiens [3] = species: Homo sapiens; assay: Selectivity ratio of IC50 for human recombinant AChE to IC50 for human recombinant BuChE
[4] = Antioxidant activity of the compound assessed as time required to induce AAPH-mediated linoleic acid peroxidation (reference value: 40 to 60 mins); assay type: functional
[5] = Antioxidant activity of the compound assessed as DPPH radical scavenging activity at 50 uM after 60 mins by spectrophotometric method; assay type: functional
Summary of the method: (§1)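 DPPH scavenging: mixture shaken vigorously and left 60 min. Absorbance at 517 nm read and % activity calculated; trolox as comparator. Three replicates averaged.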

[6] = Antioxidant activity of the compound assessed as inhibition of Cu2+/ascorbic acid-induced H2O2 production at 0.1 to 1 uM after 10 mins by horse-radish peroxidase/amplex red-based fluorometric method; assay type: functional
Summary of the method: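 H2O2 generated by 0.2 μM Cu(II) plus 10 μM ascorbic acid, incubated 10 min at room temperature with varying compound concentrations. HRP/Amplex Red mixture then added to quantify H2O2 formed.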

[7] = Antioxidant activity of the compound assessed as DPPH radical scavenging activity after 60 mins by spectrophotometric method; assay type: functional; summary of the method: as §1

Structure (SMILES) | Ratio IC50 (Homo sapiens [2]) | Ratio IC50 (Homo sapiens [3]) | other results
COc1ccc2[nH]cc(CCNC(C)=O)c2c1 |  |  | Activity [1]: 2.51 equiv
C#CCN(CCC1CCN(Cc2ccccc2)CC1)Cc1ccc2cccc(O)c2n1 | > 2.8 | 52 | 
C#CCN(Cc1ccc2cccc(O)c2n1)C(C#N)C1CCN(Cc2ccccc2)CC1 (stereo not given) | > 9.8 | 2140 | 
Cc1c(C)c2c(c(C)c1O)CCC(C)(C(=O)O)O2 (stereo not given) |  |  | TIME [4]: 1.67 to 2 h; Activity [5]: Active
C#CCN(Cc1ccc2cccc(O)c2n1)C(C#N)CC1CCN(Cc2ccccc2)CC1 (stereo not given) | > 8.2 | 1650 | 
C#CCN(Cc1ccc(O)c2ncccc12)C(C#N)CCC1CCN(Cc2ccccc2)CC1 (stereo not given) | 1.8 |  | 
C#CCN(CCCC1CCN(Cc2ccccc2)CC1)Cc1ccc2cccc(O)c2n1 | > 2.7 | 65 | 
C#CCN(Cc1ccc2cccc(O)c2n1)C(C#N)CCC1CCN(Cc2ccccc2)CC1 (stereo not given) | > 9.9 | 0.7 | inhibition [6]: Active; Activity [1]: 1.12 equiv; TIME [4]: 0.833 to 1 h; Activity [7]: Dose-dependent effect
C#CCN(Cc1ccc2cccc(O)c2n1)CC1CCN(Cc2ccccc2)CC1 | > 2.2 | 152 | 
